Assay results collected from several papers.
Target: Mitotic checkpoint serine/threonine-protein kinase BUB1 (BUB1, Homo sapiens, UniProt O43683)

`CCCCN(CCCC)C(=O)CN1C[C@H](c2cc(OC)c3c(c2)OCO3)[C@@H](C(=O)O)[C@@H]1CC(C)(C)CCC` has a remaining binding of 75.4% (cell-free assay, competition with immobilised ligand; 1 µM).
For `CN(C)c1nccc(-c2cnc3ncccn23)n1`, the remaining binding was 78% (binding; 1 µM).
For `C=CC(=O)N1CCC(C(=O)NCC(=O)N2CCN(c3nc(-c4cnc(N)nc4C(F)F)nc(N4CCOCC4)n3)CC2)CC1`, the remaining binding was 77% (binding, competition with immobilised ligand; 1 µM).
`CCN1CCN(Cc2ccc(C(=O)Nc3ccc(C)c(Oc4ccc5c(c4)CC(=O)N5)c3)cc2C(F)(F)F)CC1` gave a remaining binding of 100% (binding, competition with immobilised ligand; 1 µM).
The remaining binding of `O=C(c1ccc(Nc2nccc(-c3cc4ccccc4s3)n2)cc1)N1CCC(N2CCCC2)CC1` is reported as 45% (binding, competition with immobilised ligand; 1 µM).
For `O=C(Nc1c[nH]nc1C(=O)NC1CCNCC1)c1cc(F)cc(F)c1`, the remaining binding was 100% (binding, competition with immobilised ligand; 1 µM).
With `Cc1cnn2ncc(-c3ccnc(N(C)C)n3)c2c1` the remaining binding was 63% (binding; 1 µM).
`FC(F)(F)Oc1cccc(-c2cnc3ccc(-c4ccncc4)nn23)c1` gave a remaining binding of 13% (cell-free assay, competition with immobilised ligand; 5 µM).
With `O=C(NCCCN1CCOCC1)c1ccc(Nc2ncc(Cl)c(-c3ccc(Cl)s3)n2)cc1` the remaining binding was 80% (binding, competition with immobilised ligand; 1 µM).
For `c1cncc(-c2cccc(Nc3nccc(NC4CCCCC4)n3)c2)c1`, the remaining binding was 59% (binding, competition with immobilised ligand; 10 µM).
For `COc1cnc(Nc2cccc(S(N)(=O)=O)c2)nc1N1CCN(c2ccccc2)C(=O)C1`, the remaining binding was 79% (binding, competition with immobilised ligand; 1 µM).
With `COc1ncc2cc3ccccc3nc2c1C#N` the remaining binding was 92% (cell-free assay, competition with immobilised ligand; 5 µM).
`CS(=O)(=O)N1CCCC(NC(=O)[C@H](CCC2CCCCC2)NC(=O)c2ccc(CNc3ncnc4c3nnn4-c3ccccc3)cc2)C1` (stereo partly shown) gave a remaining binding of 100% (cell-free assay, competition with immobilised ligand; 0.1 µM).
With `O=C(c1ccc(Nc2ncc(Cl)c(-c3ccc(Cl)s3)n2)cc1)N1CCC(N2CCCC2)CC1` the remaining binding was 65% (binding, competition with immobilised ligand; 1 µM).
For `COc1cc(-c2cn(C3CCc4c(F)cccc4N(CC(F)(F)F)C3=O)nn2)ccc1-n1cnc(C)c1` (stereo not shown), the remaining binding was 100% (cell-free assay, competition with immobilised ligand; 1 µM).
For `C[C@H]1CCN(c2nccc(-c3cnn4ncccc34)n2)C1`, the remaining binding was 52% (binding; 1 µM).
With `CN(C)CC#Cc1ccc(OCCCc2sc(N3CCc4cccc(C(=O)Nc5nc6ccccc6s5)c4C3)nc2C(=O)O)c(F)c1` the remaining binding was 81% (cell-free assay, competition with immobilised ligand; 1 µM).
`CN(C)c1nccc(-c2cnn3ncccc23)n1` has a remaining binding of 74% (binding; 1 µM).
For `O=C(N1CCS(=O)(=O)CC1)N1C[C@H](c2ccc(OC(F)(F)F)cc2)C[C@H](c2nc(C3CC3)no2)C1`, the remaining binding was 100% (cell-free assay, competition with immobilised ligand; 1 µM).
The remaining binding of `COc1ccnn2ncc(-c3ccnc(N(C)C)n3)c12` is reported as 96% (binding; 1 µM).
`C[C@@H]1CN(c2cc(-c3n[nH]c4ccc(OC5(C)CC5)cc34)ncn2)C[C@H](C)O1` gave a remaining binding of 84% (cell-free assay, competition with immobilised ligand; 0.1 µM).
`N[C@H]1CCN(c2nccc(-c3cnn4ncccc34)n2)C1` has a remaining binding of 97% (binding; 1 µM).
